# Compounds with a hit are over-represented: about 1.6% of the library has one in this group of screens.
# Mdm2 ligase inh – inhibitors of human Mdm2 E3 ubiquitin ligase; signal enhancement, % at 5 µM; Q00987; cell-based MDM2 ubiquitination luciferase reporter, 2 h; 0 = plate control, 100 = twice control, blank-subtracted; AID 1230; hit rate 0.11% among 210,000;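 active = signal enhancement of 30% or more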;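 also: luminescence tracks abundance of the self-degrading MDM2-luciferase fusion protein; higher signal means inhibition of MDM2 E3 ligase activity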
#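 Test system: stable mammalian line carrying autodegrading MDM2–luciferase fusion reporter; quantity: 2000 cells in each well; times: 4 h cell settling then 2 h compound exposure, 37 °C; detection: luminescence with SteadyLite reagent, 15 min at room temperature; evaluation: percent signal gain over controls, blank-subtracted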
# TNF necrop inh – blocks TNF-alpha induced death of Jurkat FADD-/- cells; hit rate 0.068% among 220,000; Jurkat FADD-/- TNF necroptosis rescue, ATP luminescence, 24 h; 0 = TNF only, 100 = no-TNF cells; activation (protection from cell death), % at 10 µM;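 active = activation, meaning protection from cell death, of at least 50% relative to plate controls; inactive = activation below 50%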;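 also: necroptosis triggered by 40 ng/mL TNF-alpha added together with compound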
# Wee1 stabilizer – inhibitors of human Wee1 degradation | AID 1321 | HeLa Luc-Wee1K328M stability, luciferase luminescence; 100% = proteasome inhibitor MG132 effect | reporter increase, % at 5 µM | hit rate 1.2% among 220,000 | P30291;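 active = activation above the mean of all tested compounds plus 3 SD, set per screening run, cut at about 8.8% in these data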;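 also: cells exposed to compound for 20 h before luminescence read; 0% = DMSO alone and 100% = MG132 at 30 µM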
# Target sequence (P30291 whole entry K328M): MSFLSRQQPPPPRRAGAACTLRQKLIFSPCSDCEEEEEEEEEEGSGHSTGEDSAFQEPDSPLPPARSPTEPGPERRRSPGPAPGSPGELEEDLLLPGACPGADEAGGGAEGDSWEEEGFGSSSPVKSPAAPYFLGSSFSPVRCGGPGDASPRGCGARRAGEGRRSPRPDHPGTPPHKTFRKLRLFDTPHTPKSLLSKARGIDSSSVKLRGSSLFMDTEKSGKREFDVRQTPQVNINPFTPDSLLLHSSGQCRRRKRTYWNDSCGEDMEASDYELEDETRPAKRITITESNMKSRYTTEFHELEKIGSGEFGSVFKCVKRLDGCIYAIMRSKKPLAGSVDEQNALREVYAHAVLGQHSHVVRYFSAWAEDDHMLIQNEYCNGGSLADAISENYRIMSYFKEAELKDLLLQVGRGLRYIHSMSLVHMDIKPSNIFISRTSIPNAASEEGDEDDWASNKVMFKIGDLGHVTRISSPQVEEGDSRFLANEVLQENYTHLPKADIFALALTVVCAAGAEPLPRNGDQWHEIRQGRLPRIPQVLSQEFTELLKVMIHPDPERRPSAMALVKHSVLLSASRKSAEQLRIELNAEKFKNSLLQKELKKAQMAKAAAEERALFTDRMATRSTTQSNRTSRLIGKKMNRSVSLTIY
# L929 necroptosis – L929 zVAD cell death inhibition | L929 zVAD necroptosis rescue, ATP luminescence, 24 h; with zVAD 60 µM | viability rescue, % at 10 µM | hit rate 0.38% among 220,000 | AID 1377;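 active = activation, scaled between plate controls, above about 75%, limit read from the data; inactive = activation under that limit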;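 also: 0% = zVAD with DMSO and 100% = DMSO alone without zVAD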
# Pf gametocyte – inhibitors of late stage P. falciparum gametocyte viability; inhibition, % at 10.9 µM; hit rate 0.065% among 150,000; P. falciparum stage V gametocytes, ATP luminescence, 24 h; AID 743093;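 active = inhibition above the mean plus 3 SD of compounds within the control limits, set per campaign, cut at about 38% in these data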;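 also: 0% = DMSO wells and 100% = medium only without gametocytes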
# Wee1 degr conf – human Wee1 degradation inhibition, confirmation; shares compounds with Wee1 stabilizer; HeLa Luc-Wee1K328M degradation, luminescence; vehicle 0%, proteasome-blocked wells 100%; activation, % at 5 µM; hit rate 4% among 1,100; in the data active = activation above about 8.9%
# An asterisk follows results filed as active; x = no result shown.
SMILES,Mdm2 ligase inh,TNF necrop inh,Wee1 stabilizer,L929 necroptosis,Pf gametocyte,Wee1 degr conf
COc1cccc(NC(=O)Nc2ccncc2)c1,5,0,-2,0,9,x
O=C(O)C1CCCCC1C(=O)Nc1ccc2c(c1)CCC2 (centres undefined),-5,-2,2,0,2,x
O=C(Nc1nc(-c2ccccn2)cs1)c1ccc2c(c1)OCCO2,-30,-1,31*,0,x,2
CCN1CCN(CC(=O)N2N=CCC2c2ccccc2)CC1 (centres undefined),-13,1,-2,-1,-19,x
Cc1ccc(NCN2C(=O)c3ccccc3C2=O)c(C)c1,-13,-15,0,0,-2,x
O=C(Oc1ccc(=O)n(-c2ccccc2)n1)c1cccc(Cl)c1,-16,-1,11*,0,-30,3
COc1cc(/C=C2\C(=O)N(c3ccc(NC(C)=O)cc3)N=C2c2ccccc2)ccc1O,-7,-4,0,2,-5,x
CCC(C)C(=O)Nc1nc2ccc(S(C)(=O)=O)cc2s1 (centres undefined),-4,-4,8,73,-6,x
Cc1ccc(NC(=O)c2scc3c2CCCC3)cc1,-57,-1,12*,0,10,-2
Cc1ccccc1-c1nnc(-c2ccccc2)o1,-8,-1,1,2,x,x
Cc1ccsc1/C=N/Nc1nc2ccccc2s1,-17,18,14*,66,-30,6
Cc1nn(-c2ccccc2)c(C)c1/C=N\N1CCN(c2ccc(Cl)cc2)CC1,1,-4,-2,0,5,x
O=C(NCCN1CCOCC1)c1ccncc1,-16,-1,12*,0,x,5
Cc1ccc2c(CC(=O)N3CCc4ccccc43)coc2c1,-27,-1,18*,0,24,2
CN1CCN(C(=O)c2cc3sc4ccccc4c3s2)CC1,-21,8,14*,2,7,1
COc1ccc(NC(=O)CN2CCC(NC(=O)C3CCCCC3)CC2)cc1,-16,2,15*,1,-19,1
Cc1nc(Nc2nc(CSc3nc4ccccc4[nH]3)cc(=O)[nH]2)nc2ccccc12,-7,-11,2,57,19,x
CCOc1ccc2oc(-c3ccccc3)c(C(=O)N(C)C)c2c1,x,-1,7,0,-2,x
COc1ccc(N2CC(C)Cn3c2nc2c3c(=O)n(Cc3ccc(F)cc3)c(=O)n2C)c(OC)c1 (centres undefined),-16,-4,0,0,13,x
CC1CCCCN1C(=O)Cn1c(=O)n(-c2ccc(F)cc2)c(=O)c2sccc21 (centres undefined),-10,1,11*,1,-26,4
CCC(C(=O)Nc1nccs1)c1ccccc1 (centres undefined),-15,3,17*,1,x,1
O=c1[nH]c2ccccc2nc1/C=C(\O)c1cccs1,-17,-2,16*,68,3,9.6*
C/C(=N\NC(=O)c1ccccc1C)c1ccc(NC(=O)c2cccs2)cc1,-20,-2,-3,14,x,x
CCN=C(NCC)SC1CC(=O)N(c2ccc(OCC)cc2)C1=O (centres undefined),-7,1,16*,0,x,6
COc1ccc2cc(C(N)=O)c(=Nc3ccccc3)oc2c1,-20,0,11*,38,-18,5
SMILES,Mdm2 ligase inh,TNF necrop inh,Wee1 stabilizer,L929 necroptosis,Pf gametocyte,Wee1 degr conf
Fc1cccc(C2NN=C(c3ccccc3)S2)c1 (centres undefined),-38,-1,-3,0,x,x
O=C(Nc1ccc2sccc2c1)c1cccc(N2C(=O)CCC2=O)c1,-5,0,15*,7,-3,4
COc1ccc(-c2nn(C)c(=O)c3ccccc23)cc1CNC(=O)c1ccco1,-8,-3,0,0,8,x
CC1=CC(=Nc2c(C)n(C)n(-c3ccccc3)c2=O)C=C(C)C1=O,-14,-5,0,58,-12,x
CCCCN1CNC(=S)N(CCc2ccccc2)C1,2,1,12*,0,-11,3
Cc1ccc(S(=O)(=O)N2CCCCC2)cc1C(=O)Nc1cccnc1,-7,3,18*,1,-11,2
NC(=O)c1ccc(-n2nnnc2SCC(=O)Nc2ccc(N3CCOCC3)c(Cl)c2)cc1,-4,0,2,0,8,x
Cc1ccc(CSCC(=O)N2CCOCC2)cc1,-8,1,13*,0,12,0
O=S(=O)(CCSc1ccccn1)c1nc2ccccc2s1,-13,-16,-1,0,x,x
O=C(O)c1ccc2nc(-c3ccco3)c(-c3ccco3)nc2c1,2,0,7,1,-3,x
COc1ccc(C(=O)NCC(C)NC(=O)c2ccc(OC)c(OC)c2)cc1OC (centres undefined),x,x,x,x,10,x
O=C1NC(=O)c2cc(NC(=O)C3CCCO3)ccc21 (centres undefined),-4,-1,16*,-1,-6,2
O=C(Nc1cc(-c2ccccc2)[nH]n1)c1ccccc1F,-11,-7,3,71,-3,x
O=C1NC(=Nc2ccccc2)SC1Cc1ccccc1 (centres undefined),22,9,1,4,-9,x
O=C(COC(=O)[C@@H]1CC(O)CN1S(=O)(=O)c1ccccc1[N+](=O)[O-])c1ccccc1 (some centres undefined),-24,-1,1,7,-3,x
O=C(CN1C(=O)COc2ccc(S(=O)(=O)N3CCCC3)cc21)N1CCCC1,-24,3,7,1,19,x
CC(C)(C)c1cc(CP(=O)(c2ccccc2)c2ccccc2)cc(C(C)(C)C)c1O,x,x,x,x,11,x
CCCC1CC(c2csc(N)n2)CCO1 (centres undefined),-8,-6,-2,0,x,x
O=C(Nc1cc(-c2ccccc2)nn1-c1c(Cl)cccc1Cl)c1ccc(F)cc1,x,x,x,x,-40,x
Cc1cccc2cc3c(N)c(C(=O)N4CCOCC4)sc3nc12,-8,-16,14*,0,x,8
CC(=O)Nc1ccc2nc(-c3cccs3)[nH]c2c1,6,-3,16*,3,x,-1
Cc1ccc(OCC(=O)Nc2cccc3nsnc23)c(C)c1,-24,0,-1,0,-15,x
CCCCC(=O)Nc1cccc(C(=O)N/N=C/c2ccc(OC)cc2OC)c1,-1,2,-1,1,-5,x
O=S(=O)(c1ccc(Cl)cc1Cl)n1ccc2cccnc21,-15,0,12*,0,9,6
CN(C)c1nc(N)nc(-c2nc3ccccc3s2)n1,-19,-3,12*,-1,22,1
O=C(NNC(=S)Nc1cccc(C(F)(F)F)c1)c1ccccc1Cl,-10,0,12*,1,-2,5
COc1ccc(C(c2nnnn2C2CCCC2)N2CCC(C)CC2)c(OC)c1 (centres undefined),-3,-1,41*,0,6,-1

# High-throughput results: PubChem, several laboratories
